Active and inactive are the calls of the source. The rule behind the calls is not given here.

This note sets out measurements from ChEMBL document CHEMBL4825692, “Benzofuranyl-2-imidazoles as imidazoline I2 receptor ligands for Alzheimer's disease” (Eur J Med Chem, 2021).

A short description of data set [1]: Acute toxicity in albino mouse assessed as effect on body weight at 100 mg/kg, ip. In kind it is organism-based. Particulars: in vivo.
Data set [2] is described as follows: Cmax in CD-1 mouse at 10 mg/kg, po measured after 24 hrs by HPLC/UV-VS analysis. The data set is classed as ADME, organism-based. Also noted: route oral, dose 10 mg/kg, time 24 hrs. Particulars: in vivo. An outline of the steps:
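Male CD1 mice; plasma concentration of drug at 15 min to 24 h after a single oral 10 mg/kg dose, measured by HPLC with UV at 290 nm (calibration 0,025-5 μg/mL, peak area ratio). Non-compartmental analysis of mean concentration–time curves: AUC by trapezoidal rule, Cmax read directly from the mean curve.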

A short description of data set [3]: Stability in human plasma assessed as compound remaining after 6 hrs. In kind it is ADME, cell-free. Particulars: read-out: Stabilty. An outline of the steps: (§1)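 Pooled human plasma from healthy donors, sampled at 0, 1, 2 and 6 h, reported as percentage of parent remaining.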
Data set [4] deals with Mus musculus. The data set can be described thus: Antialzheimer activity in 5xFAD transgenic Alzheimer disease mouse model assessed as decrease in heme oxygenase 1 expression at 1 mg/kg/day by Western blot analysis. (In general: Immunoblotting shows a protein as a band on a membrane.)
Data set [5] is described as follows: Stability in human plasma assessed as compound remaining after 2 hrs. In kind it is ADME, cell-free. Particulars: read-out: Stabilty. The method, boiled down:
as §1

The test system of data set [6] is Mus musculus. Put plainly: Antialzheimer activity in 5xFAD transgenic Alzheimer disease mouse model assessed as decrease in aldehyde dehydrogenase 2 expression at 1 mg/kg/day by Western blot analysis.
Data set [7] can be described thus: Displacement of [3H]2-BFI from imidazoline I2 receptor high affinity site in post-mortem human brain frontal cortex membrane two site model measured after 45 mins by liquid scintillation counting spectrometry.
Data set [8] addresses T1, Adrenergic receptor alpha-2 (Homo sapiens, UniProt P08913+P18825+P18089).
T1 sequence (P08913 whole entry): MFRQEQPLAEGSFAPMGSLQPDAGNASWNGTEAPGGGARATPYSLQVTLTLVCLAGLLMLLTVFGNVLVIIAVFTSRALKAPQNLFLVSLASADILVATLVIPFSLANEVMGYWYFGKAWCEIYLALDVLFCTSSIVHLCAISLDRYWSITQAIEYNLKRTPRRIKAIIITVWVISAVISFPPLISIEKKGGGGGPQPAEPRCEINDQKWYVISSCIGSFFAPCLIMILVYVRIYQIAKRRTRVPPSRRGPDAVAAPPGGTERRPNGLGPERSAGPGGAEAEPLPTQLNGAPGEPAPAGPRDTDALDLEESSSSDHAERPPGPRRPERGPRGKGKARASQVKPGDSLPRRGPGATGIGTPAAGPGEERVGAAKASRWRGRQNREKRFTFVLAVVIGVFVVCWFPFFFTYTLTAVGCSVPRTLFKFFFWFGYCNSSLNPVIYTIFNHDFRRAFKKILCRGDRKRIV
T1 sequence (P18825 whole entry): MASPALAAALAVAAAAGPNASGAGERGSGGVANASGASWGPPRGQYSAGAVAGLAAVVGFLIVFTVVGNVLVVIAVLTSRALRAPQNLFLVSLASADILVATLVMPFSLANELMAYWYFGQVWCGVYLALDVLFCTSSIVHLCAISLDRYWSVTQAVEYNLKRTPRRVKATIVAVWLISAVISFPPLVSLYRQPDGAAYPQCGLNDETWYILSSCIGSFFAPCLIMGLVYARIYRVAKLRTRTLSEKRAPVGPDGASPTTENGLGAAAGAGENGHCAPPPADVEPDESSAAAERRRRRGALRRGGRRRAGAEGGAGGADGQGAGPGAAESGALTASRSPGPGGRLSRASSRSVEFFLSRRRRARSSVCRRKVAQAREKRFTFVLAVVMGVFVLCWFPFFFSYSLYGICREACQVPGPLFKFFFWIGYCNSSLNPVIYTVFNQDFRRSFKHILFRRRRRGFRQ
T1 sequence (P18089 whole entry): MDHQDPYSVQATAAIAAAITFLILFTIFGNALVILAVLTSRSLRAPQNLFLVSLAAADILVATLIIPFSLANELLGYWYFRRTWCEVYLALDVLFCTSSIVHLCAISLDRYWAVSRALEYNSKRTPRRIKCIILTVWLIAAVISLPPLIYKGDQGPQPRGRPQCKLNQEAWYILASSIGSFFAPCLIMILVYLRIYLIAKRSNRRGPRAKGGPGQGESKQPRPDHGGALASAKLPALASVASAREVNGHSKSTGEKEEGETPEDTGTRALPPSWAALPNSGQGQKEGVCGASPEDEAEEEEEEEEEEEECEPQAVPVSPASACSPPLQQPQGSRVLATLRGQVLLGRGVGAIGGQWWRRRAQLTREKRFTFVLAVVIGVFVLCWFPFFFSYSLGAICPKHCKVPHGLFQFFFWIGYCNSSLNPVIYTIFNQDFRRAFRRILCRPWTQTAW
Put plainly: Displacement of [3H]-RX821002 from adrenergic alpha 2 receptor in post-mortem human brain frontal cortex membrane measured after 30 mins by liquid scintillation counting spectrometry. In kind it is cell membranes. (Displacement assays read how much labelled ligand stays bound in the presence of the test substance.)

Data set [9] in a line: Displacement of [3H]2-BFI from imidazoline I2 receptor high affinity site in Swiss mouse brain cerebral cortex membrane measured after 45 mins by liquid scintillation counting spectrometry.
Data set [10] in a line: Microsomal stability in human liver microsomes assessed as parent compound remaining after 60 mins. The data set is classed as ADME, Microsome. As to conditions: read-out: Stabilty. An outline of the steps: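 Human and mouse microsomes, incubation for 60 min, with percentage of parent compound remaining reported.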
(In general: Microsomes from liver hold many membrane-bound enzymes, among them those of drug oxidation.)

The next data set addresses hERG (KCNH2) (Homo sapiens, UniProt Q12809). The data set can be described thus: Inhibition of human ERG at 10 uM.
The test system of data set [11] is Mus musculus. The data set can be described thus: Antialzheimer activity in 5xFAD transgenic Alzheimer disease mouse model assessed as increase in GPX1 expression at 1 mg/kg/day by Western blot analysis.
For a further data set, the target named is Cytochrome P450 2C9 (Homo sapiens, UniProt P11712). Put plainly: Inhibition of CYP2C9 (unknown origin) at 10 uM. In kind it is ADME. An outline of the steps:
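Recombinant human CYP1A2, CYP2C9, CYP2C19, CYP2D6 and CYP3A4 (7-BFC or DBF as probe) were tested with probe substances and fluorescent detection, with test compound at 10 μM.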

Data set [12] is described as follows: Terminal half life in CD-1 mouse at 10 mg/kg, po measured after 24 hrs by HPLC/UV-VS analysis. Particulars: in vivo, read-out: beta t1/2 (converted). In kind it is ADME, organism-based. The method, boiled down: (§2)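 Male CD1 mice (40–50 g, n = 3–4 per group) received a single 10 mg/kg dose. Plasma was taken at 15, 30, 45 and 60 min and 2, 3, 4, 5, 8 and 24 h. Drug was measured by HPLC-UV at 290 nm against a calibration of 0,025-5 μg/mL. Non-compartmental analysis used the mean curve: t1/2β = ln2/β from least-squares terminal slope; Tmax read directly.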

The nature of data set [13]: Tmax in CD-1 mouse at 10 mg/kg, po measured after 24 hrs by HPLC/UV-VS analysis. The data set is classed as ADME, organism-based. Particulars: in vivo. The method, boiled down:
as §2

Data set [14] is described as follows: Cytotoxicity against human DND41 cells at 100 uM by real time IncuCyte proliferation assay. Particulars: dnd41, 100 µM. The data set is classed as cell-based. An outline of the steps:
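Adherent lines (LN-229, Capan-1, HCT-116, NCI-H460) seeded at 500–1500 cells/well and treated after overnight attachment. Suspension lines (HL-60, K-562, Z-138, DND-41) seeded at 2500–5500 cells/well directly with compound. Highest concentration 100 μM; proliferation tracked by real-time IncuCyte imaging over 72 h at 37 °C.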

Sequence of hERG (KCNH2) (Q12809 whole entry): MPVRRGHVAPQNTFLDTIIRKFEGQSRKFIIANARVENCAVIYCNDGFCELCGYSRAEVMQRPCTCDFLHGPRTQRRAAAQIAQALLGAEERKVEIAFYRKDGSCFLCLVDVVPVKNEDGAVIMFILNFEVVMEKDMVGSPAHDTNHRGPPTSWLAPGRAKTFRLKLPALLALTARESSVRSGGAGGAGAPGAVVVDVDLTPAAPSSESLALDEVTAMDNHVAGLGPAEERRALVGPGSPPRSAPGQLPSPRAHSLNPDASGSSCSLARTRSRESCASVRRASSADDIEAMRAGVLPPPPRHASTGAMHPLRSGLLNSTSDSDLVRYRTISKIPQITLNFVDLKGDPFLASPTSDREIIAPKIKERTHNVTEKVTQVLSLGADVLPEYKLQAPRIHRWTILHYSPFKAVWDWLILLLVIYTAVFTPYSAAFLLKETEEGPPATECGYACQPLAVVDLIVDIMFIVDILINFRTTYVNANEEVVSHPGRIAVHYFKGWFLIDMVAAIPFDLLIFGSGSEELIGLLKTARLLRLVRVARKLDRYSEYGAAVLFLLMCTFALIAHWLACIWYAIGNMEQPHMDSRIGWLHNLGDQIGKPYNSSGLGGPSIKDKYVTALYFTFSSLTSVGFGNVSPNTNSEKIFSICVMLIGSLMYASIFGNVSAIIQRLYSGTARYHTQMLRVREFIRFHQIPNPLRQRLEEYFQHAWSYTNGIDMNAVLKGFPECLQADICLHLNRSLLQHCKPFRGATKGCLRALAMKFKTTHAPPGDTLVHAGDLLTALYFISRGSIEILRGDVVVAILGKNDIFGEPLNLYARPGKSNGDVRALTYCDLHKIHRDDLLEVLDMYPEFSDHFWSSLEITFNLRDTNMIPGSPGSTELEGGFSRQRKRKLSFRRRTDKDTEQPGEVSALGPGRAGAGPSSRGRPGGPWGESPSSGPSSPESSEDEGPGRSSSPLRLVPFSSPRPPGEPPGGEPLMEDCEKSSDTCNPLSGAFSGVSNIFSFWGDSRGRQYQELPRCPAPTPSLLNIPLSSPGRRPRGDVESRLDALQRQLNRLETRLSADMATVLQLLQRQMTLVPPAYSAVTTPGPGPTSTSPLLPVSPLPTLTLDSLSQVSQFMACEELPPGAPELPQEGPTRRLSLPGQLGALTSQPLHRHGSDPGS
Sequence of Cytochrome P450 2C9 (P11712 whole entry): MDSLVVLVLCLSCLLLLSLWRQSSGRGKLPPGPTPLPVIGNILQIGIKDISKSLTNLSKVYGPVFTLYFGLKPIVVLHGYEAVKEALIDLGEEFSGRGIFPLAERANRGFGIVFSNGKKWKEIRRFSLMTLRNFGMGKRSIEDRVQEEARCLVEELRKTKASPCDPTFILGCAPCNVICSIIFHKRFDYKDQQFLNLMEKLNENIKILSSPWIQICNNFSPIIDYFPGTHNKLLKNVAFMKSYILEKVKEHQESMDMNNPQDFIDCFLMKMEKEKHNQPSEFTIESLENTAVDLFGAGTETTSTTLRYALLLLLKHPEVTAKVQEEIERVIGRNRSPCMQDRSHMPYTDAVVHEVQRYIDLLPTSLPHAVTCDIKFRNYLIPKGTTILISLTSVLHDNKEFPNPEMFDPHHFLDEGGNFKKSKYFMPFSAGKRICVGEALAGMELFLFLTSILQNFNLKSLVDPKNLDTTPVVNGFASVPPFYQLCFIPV

In the case of `Cl.c1ccc2oc(-c3ncc[nH]3)cc2c1`, the Activity entry in data set [1] and in [14] was “Non-Toxic” each time. The compound further displayed a Cmax in data set [2] of 600 ng/mL. Moreover, the remaining at 6 h in [3] is 57%. In addition, the result in the data set with Mus musculus [4], with Mus musculus [6] and in the data set on Mus musculus [11] was Active. For the same compound, in data set [5], the remaining at 2 h came out at 77%. Moreover, the figures for the pKi in data set [7], in data set [8] and in [9] were 8.17, 3.18 and 9.92, respectively. In [10], the remaining at 1 h turned out to be 58%. In addition, at hERG (KCNH2), the inhibition at 10 µM came to 4%. Moreover, the “inhibition (INH)” value against Cytochrome P450 2C9 was “Not Active”. For the same compound, the half-life in data set [12] was 6.7 h. Further, in data set [13], the Tmax was found to be 2 h.

In general, Cmax refers to the peak of the concentration-time curve. What is called pKi is −log10 of the Ki, conventionally taken in molar units. A low value points to a high Ki. The inhibition is the change of the read-out against control, counted positive when it falls. A high value points to a strong effect. In general, Tmax refers to the time at which the peak concentration occurs.
